The values below come from ChEMBL document CHEMBL1132997, “Bis(phenazine-1-carboxamides): structure-activity relationships for a new class of dual topoisomerase I/II-directed anticancer drugs” (J Med Chem, 2000).

For one experiment, the system named is MCF7. As to the kind of experiment: 50% inhibition of cell growth against MCF-7 cell line. It counts as functional. The following applies: Homo sapiens. The procedure, abridged: (§1)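 Tested in the NCI human tumour cell line panel. GI50 (nM) is the drug concentration inhibiting cell growth to 50% of controls. The panel mean ("Mid") is the average GI50 over the whole cell line panel.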

Another experiment has as its system HT-29. As to the kind of experiment: 50% inhibition of cell growth against HT-29 cell line. It is filed as functional. Particulars: Homo sapiens. Summed up: as §1
A further experiment relates to P388. Put plainly: Inhibitory activity against Murine P388 leukemia cells. It is filed as functional, cell-based. The following applies: Mus musculus. Summed up:
(§2)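 Growth inhibition in microculture with drug present throughout. Seeding was 4.5 × 10³ P388, 10³ Lewis lung or 3.75 × 10³ wild-type Jurkat cells per well. Exposure was 3 days for P388 and 4 days for the others. IC50 (nM) is the drug concentration reducing cell number to 50% of control cultures. Each value averages at least two independent duplicate determinations; CV 15–22%.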

The subject of another experiment is NCI/ADR-RES. As to the kind of experiment: 50% inhibition of cell growth against NCI/ADRcell line. It counts as functional. The following applies: Homo sapiens. The procedure, abridged: as §1
Experiment [1] has as its system Lewis lung carcinoma cell line. As to the kind of experiment: Inhibitory activity against Murine Lewis lung carcinoma cells. The following applies: Mus musculus. It is filed as functional, cell-based. The procedure, abridged:
as §2

For the next experiment, the system named is CAKI-1. As to the kind of experiment: 50% inhibition of cell growth against CAK1 cell line. It counts as functional. The following applies: Homo sapiens. Summed up: as §1
Another experiment has as its system SK-OV-3. As to the kind of experiment: 50% inhibition of cell growth against SKOV-3 cell line. It is filed as functional. The following applies: Homo sapiens. Summed up:
as §1

The nature of experiment [2]: The average concentration resulting in inhibition of cell growth to 50% whole cell line panel. It is filed as functional. Summed up:
as §1

In the next experiment the test system is Jurkat. As to the kind of experiment: Inhibitory activity against wild-type human Jurkat leukemia cells. It is filed as functional, cell-based. The procedure, abridged:
as §2

Another experiment relates to HCT-116. Put plainly: 50% inhibition of cell growth against HCT116 cell line. The following applies: Homo sapiens. It counts as functional. The procedure, abridged:
as §1

As for `Cc1cccc2nc3cccc(C(=O)NCCCN(C)CCCNC(=O)c4cccc5nc6cccc(C)c6nc45)c3nc12`, the GI50 is < 10 nM with MCF7; < 10 nM with HT-29; 19 nM with NCI/ADR-RES; < 10 nM in the experiment on CAKI-1; 220 nM in the experiment on SK-OV-3; 20 nM in experiment [2]. Moreover, in the experiment with HCT-116, the GI50 is < 10 nM. Besides, the half-inhibitory concentration (IC50) worked out at 15 nM in the experiment on P388, 1.6 nM in experiment [1] and 5.7 nM in the experiment with Jurkat.

Take `Cc1cccc2nc3c(C(=O)NCCCN(C)CCCNC(=O)c4cccc5nc6c(C)cccc6nc45)cccc3nc12`: the concentration for 50% growth inhibition (GI50) was found to be 480 nM in the experiment with MCF7; 270 nM with HT-29; 920 nM in the experiment with NCI/ADR-RES; 370 nM with CAKI-1; 12000 nM in the experiment on SK-OV-3; 740 nM in [2]. In the experiment with HCT-116, this compound came in with a GI50 of 63 nM. Further, the 50% inhibitory concentration (IC50) in the experiment with P388 was 584 nM; in experiment [1] it was 46 nM; in the experiment on Jurkat, 172 nM.

Regarding `CN(CCCNC(=O)c1cc(Cl)cc2nc3ccccc3nc12)CCCNC(=O)c1cc(Cl)cc2nc3ccccc3nc12`, the concentration for 50% growth inhibition (GI50) was 110 nM in the experiment on MCF7; < 10 nM in the experiment on HT-29; 125 nM with NCI/ADR-RES; 1170 nM in the experiment on CAKI-1; 1460 nM with SK-OV-3; 180 nM in [2]. Also, in the experiment on HCT-116, the GI50 was 18 nM. Further, the IC50 in the experiment with P388 was found to be 204 nM; in [1] it was 12 nM; in the experiment with Jurkat, 74 nM.

For `Cc1ccc2nc3c(C(=O)NCCCN(C)CCCNC(=O)c4cccc5nc6cc(C)ccc6nc45)cccc3nc2c1`, the GI50 in the experiment with MCF7 was determined as 550 nM; with HT-29, 235 nM; with NCI/ADR-RES, 2660 nM; with CAKI-1, 430 nM; with SK-OV-3, 5840 nM; in [2], 600 nM. The GI50 in the experiment on HCT-116 came to 455 nM. The half-inhibitory concentration (IC50) was 623 nM in the experiment on P388, 72 nM in [1] and 280 nM in the experiment with Jurkat.

`Cc1ccc(Cl)c2nc3cccc(C(=O)NCCCN(C)CCCNC(=O)c4cccc5nc6c(Cl)ccc(C)c6nc45)c3nc12`: the GI50 with MCF7 is < 10 nM; with HT-29, 40 nM; in the experiment on NCI/ADR-RES, 50 nM; in the experiment with CAKI-1, < 10 nM; with SK-OV-3, 2030 nM; in experiment [2], 50 nM. The GI50 in the experiment with HCT-116 is < 10 nM. For the same compound, the IC50 with P388 was 29 nM; in [1] it was 5.2 nM; in the experiment with Jurkat it was 9.8 nM.

For `COc1ccc2nc3cccc(C(=O)NCCCN(C)CCCNC(=O)c4cccc5nc6ccc(OC)cc6nc45)c3nc2c1`, the GI50 in the experiment with MCF7 was < 10 nM; with HT-29, < 10 nM; with NCI/ADR-RES it was 1210 nM; in the experiment with CAKI-1, 82 nM; in the experiment with SK-OV-3 it was 800 nM; in [2], 72 nM. In the experiment on HCT-116, the GI50 was < 10 nM. Also, the values for the IC50 (in the experiment with P388; in experiment [1]; in the experiment with Jurkat) were 75 nM, 24 nM and 30 nM, respectively.

For orientation: GI50 means the concentration that inhibits growth by half. In general, IC50 refers to the point on the concentration scale where inhibition reaches its midpoint. Low readings indicate higher potency, high ones lower potency.
